miR122 inh = blocks miR-122 activity in Huh7 sensor cells; activation (reporter increase), % at 12.5 µM; 0.3% of 340,000 active; Huh7 miR-122 Renilla luciferase sensor, 48 h; neutral wells = 0, positive control = 100;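 active = mean replicate activation score at least 90 and every replicate individually at or above 90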;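 also: higher luciferase means less miR-122 activity so hits act as miR-122 inhibitors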
INS-1E GSIS act = GLuc luminescence reporter in INS-1E cells, primary screen for activators of glucose-dependent secretion of insulin | INS-1E GLuc reporter insulin secretion, 2-3 h | activation, % at 16.6 µM | AID 743287 | 0.61% of 370,000 active;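 active = lowest replicate activation of at least 40%, so every replicate reaches that level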;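 also: 0% = median of neutral control wells and 100% = median of IBMX positive control wells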
Env fusion inh = HIV envelope-mediated fusion inhibition. HeLa-JRFL Env/CEM21 cell fusion, luciferase. inhibition, % at 12.3 µM. 1.1% of 360,000 active. AID 651610;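 active = mean replicate inhibition score of at least 50 and every replicate individually at or above 50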;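 also: 0% = plate neutral controls and 100% = maraviroc near 300 nM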
CFTR F508del cor = CFTR F508del correction in bronchial cells; 0.36% of 350,000 active; CFBE cells, YFP halide quenching; stimulated with forskolin plus potentiator P3; % fluorescence drop versus neutral controls; activity (quench increase), % at 7.58 µM;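 active = mean added fluorescence quench of at least 8% versus neutral control, with both replicates also reaching 8%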;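 also: cells transiently co-express mutant CFTR-F508del with the halide-sensitive YFP; corrector assay measuring rescue of mutant channel to the surface after 24 h compound exposure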
Cneo AK release = causes C. neoformans cell lysis | 0.2% of 360,000 active | adenylate kinase release luminescence, 4 h; normalised: neutral wells 0, clomiphene wells 100 | lysis activity, % at 15 µM | AID 651654;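 active = mean lysis activity across replicates of at least 80%, whatever share of replicates individually reach that level; inactive = mean lysis activity below 80%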
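Material – Cryptococcus neoformans yeast cells · Quantity – 5 × 10^6 yeast cells/mL · Buffer or medium – YPD medium · Compound – single dose · Timing – 4 h static compound exposure, 37 °C, read 1 h post-reagent · Signal – adenylate kinase release luminescence · Read-out basis – lysis from increased AK signal · Benchmarks – Clomiphene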
Ecoli rRNA inh = inhibitors of bacterial rRNA selective over humanized ribosomes. E. coli WT GFP vs humanized-ribosome RFP mutants, fluorescence, 24 h; hits give low values; DMSO median 0, no signal -100. GFP signal change (wild-type ribosome), % (concentration not given with the values). 1.6% of 350,000 active;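 active = significant combined selectivity score with lowered wild-type GFP, culture density cut under 30%, mutant RFP and density less affected; inactive = any of these conditions unmet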
Active calls of the source: *; ? = inconclusive; / = no result shown; [ ] = another dose, or the depositor's remark. The list is not random: actives were taken first. Their share in the collection is about 3.1%.

SMILES	miR122 inh	INS-1E GSIS act	Env fusion inh	CFTR F508del cor	Cneo AK release	Ecoli rRNA inh
CC(=O)NN1C(=O)c2ccc3c4c(ccc(c24)C1=O)C(=O)N(NC(C)=O)C3=O	/	-33	2	1	0	-22*
CC1CCCN(C(=O)Cc2cccc3ccccc23)C1 (centres undefined)	2	5	18	0	-1	-29*
COc1cccc(C2=CC(c3ccccc3)n3nnnc3N2)c1 (centres undefined)	26	11	/	15*	-2	-4
COc1ccccc1NC(=O)N[C@H]1CC[C@H](CCNS(=O)(=O)c2ccc(C)cc2)O[C@H]1CO	/	4	/	0	/	-5
Cc1ccc(Cn2ccsc2=NC(=O)CCl)cc1	-20	63*	?	-3	/	-13
C[C@@H]1CN([C@@H](C)CO)C(=O)c2cc(NC(=O)Nc3ccc(C(F)(F)F)cc3)ccc2O[C@@H](C)CCCCO[C@@H]1CN(C)Cc1ccc2c(c1)OCO2	12[16.7 µM]	-22	18[16.7 µM]	5	4	0
CCOC(=O)C1=C(COC(=O)Cc2ccc(Br)cc2)NC(=O)NC1C (centres undefined)	/	33	-25	-1	5	-5
CN(C)c1cccc(C(=O)Nc2ccc3nc4n(c(=O)c3c2)CCCCC4)c1	2	10	13	3	-2	-26*
Cc1cccc(Nc2nc(-c3c(C)nc4ccccn34)cs2)c1	-2	/	92*	/	4	/
COc1ccccc1-c1nc(SCC(=O)Nc2ccccc2F)n[nH]1	/	1	70*	-2	0	-27*
O=C(COc1ccccc1)N1c2ccccc2Sc2ccccc21	-5	2	13	-5	2	-34*
COc1ccc(Oc2cccc(Cl)c2CNC(=O)CCC(=O)O)cc1	/	/	8	0	/	-10
C=CCn1c(COc2cccc(C)c2C)nnc1SCC(=O)N1CCN(c2ccccc2)CC1	/	-46	64*	/	/	-41
Clc1ccc(-c2ccnc(Oc3ccc4ccccc4c3)n2)cc1	-2	114*	/	/	2	/
C[C@H](NC(=O)C[C@H]1CC[C@@H]2[C@H](COc3ccc(NS(=O)(=O)c4ccc(Cl)cc4)cc3C(=O)N2C)O1)c1ccccc1	-17[16.7 µM]	0	-24[16.7 µM]	1	2	-3
O=C(C1CC1)N1CCC(c2nc(-c3ccc(S(=O)(=O)N4CCCC4)cc3)no2)CC1	-1	-12	/	-2	-4	2
COc1ccc(NCC(=O)N/N=C/c2c(C)nn(Cc3ccccc3)c2Cl)cc1	-8	35	-3	/	-2	-14*
COc1ccc(C(O)c2nccc3cc(OC)c(OC)cc23)cc1OC (centres undefined)	/	83*	-2	3	/	-1
Cc1ccc(NC2c3ncccc3C(=O)N2C2CCCCC2)cc1C (centres undefined)	6	/	16	/	4	/
C[C@@H]1CN([C@@H](C)CO)C(=O)Cc2cc(NC(=O)Nc3ccc(F)cc3)ccc2O[C@@H]1CN(C)C(=O)Nc1ccc2c(c1)OCO2	-12[16.7 µM]	2	-3[16.7 µM]	3	-2	-3
O=C(C[C@H]1C[C@@H]2c3cc(NC(=O)Nc4ccc(F)cc4)ccc3O[C@@H]2[C@@H](CO)O1)NCC(F)(F)F	2[16.7 µM]	-3	/	0	-2	3
COc1ccc(S(=O)(=O)Nc2ccc3c(c2)CC(=O)N([C@@H](C)CO)C[C@H](C)[C@H](CN(C)S(=O)(=O)c2ccccc2)O3)cc1	-5[16.7 µM]	5	66*[16.7 µM]	0	2	4
CCC(=O)N[C@@H]1C=C[C@H](CC(=O)OC)O[C@H]1CO	-10[16.7 µM]	13	-2[16.7 µM]	1	18	1
O=C(C[C@@H]1CC[C@@H](NC(=O)CCN2CCCCC2)[C@@H](CO)O1)NCc1ccc(Cl)c(Cl)c1	-4[16.7 µM]	-2	-51[16.7 µM]	1	2	3
COc1cc(/C=C2\CC/C(=C\c3cc(OC)c(OC)c(OC)c3)C2=O)cc(OC)c1OC	/	-2	37	-2	/	1
SMILES	miR122 inh	INS-1E GSIS act	Env fusion inh	CFTR F508del cor	Cneo AK release	Ecoli rRNA inh
CCN(CC)c1c([N+](=O)[O-])c(=O)n(CC)c2ccccc12	-2	-3	13	1	0	-35*
O=C1[C@H]2[C@@H](C3CC3)N3C(=O)CN(CC4CC4)C(=O)[C@@]3(Cc3ccccc3)[C@H]2C(=O)N1c1ccccc1	-4	/	70*	2	-1	10
C=C(C)C1Cc2c(C)nn(-c3ccccn3)c2C1 (centres undefined)	3	/	/	/	1	/
CC(C)(C)OC(=O)NCCC(=O)N/N=C/c1cccc2cccnc12	-5	1	-19	2	0	-16*
CC(=O)N(C)C[C@H]1[C@@H](c2ccc(-c3cccc(C#N)c3)cc2)[C@@H](CO)N1C(C)=O	/	-6	/	1	/	-4
COc1ccc(CCC(=O)Nc2ccc(C)c(S(=O)(=O)N(C)C)c2)cc1OC	-7	-2	45	/	/	/
O=C(C[C@H]1C=C[C@@H](NC(=O)c2ccncc2)[C@H](CO)O1)Nc1ccccc1	/	8	/	1	/	3
O=C1c2ccc3c4c(ccc(c24)C(=O)N1NC(=O)C(F)(F)F)CC3	/	8	-33	/	/	/
Cc1cc(=O)c2ccccc2n1Cc1ccccc1	/	5	3	1	/	-22*
COc1ccc(S(=O)(=O)N(C)C[C@H]2OCCCC[C@H](C)Oc3ccc(NC(=O)CCC(F)(F)F)cc3C(=O)N([C@H](C)CO)C[C@@H]2C)cc1	-7[16.7 µM]	-11	-60[16.7 µM]	3	-3	-1
N#C[C@H]1[C@@H](c2ccccc2)[C@@H](CO)N1S(=O)(=O)c1ccc(-c2ccccc2)cc1	/	-5	-6[16.7 µM]	-5	0	-5
O=C(O)CNc1nc(-c2ccccc2)c2cc([N+](=O)[O-])ccc2n1	-1	61*	-15	/	/	/
CC(=O)O[C@H]1CC[C@@]2(C)C(=CC[C@H]3[C@@H]4CC[C@H](C5(C)OCCO5)[C@@]4(C)CC[C@@H]32)C1	-2	/	/	/	1	/
CC(=O)CCc1oc2ccc(C)cc2c1Cc1ccccc1	-3	15	7	0	0	-25
COc1ccccc1NC(=S)NCC1CCCCC1	182*	1	4	1	6	-2
CO[C@@H]1CN(C)C(=O)c2cc(NC(=O)c3ccc(F)cc3)ccc2OC[C@@H](C)N(C(=O)c2ccc(F)cc2)C[C@@H]1C	/	-6	/	-1	-9	-8
Cc1oc(-c2cccc(Cl)c2)nc1CN1CCCC(C(=O)NC(C)c2ccc3c(c2)OCCO3)C1 (centres undefined)	-2	-24	84*	2	9	-54
CCCC#Cc1cnc2c(c1)C(=O)N([C@H](C)CO)C[C@@H](C)[C@@H](CN(C)C(=O)Nc1cccc(F)c1)O2	1	-4	11	-2	1	2
C[C@H](CO)N1C[C@H](C)[C@@H](CN(C)Cc2ccc(C(=O)O)cc2)Oc2ccc(NS(=O)(=O)c3cccs3)cc2CC1=O	/	14	16[16.7 µM]	-3	/	1
CCOC(=O)CN(Cc1sccc1C)C(=O)Nc1ccc(OC)cc1OC	/	42*	/	/	/	/
CCOc1ccc(Nc2oc(-c3ccco3)nc2C#N)cc1	-6	/	/	/	4	/
CCc1cc2c(COC(=O)c3cccc(NS(C)(=O)=O)c3)cc(=O)oc2cc1O	-4	65*	-8	0	1	-9
